In ChEMBL document CHEMBL1212759, “Antifungal activity of colistin against mucorales species in vitro and in a murine model of Rhizopus oryzae pulmonary infection” (Antimicrob Agents Chemother, 2010):
The source made the active and inactive calls. No cut-off for these calls is given here.

What was measured:
Format in all cases: functional, organism-based
Rhizopus arrhizus [1] = assay: Fungicidal activity against Rhizopus oryzae 5799 at 2 ug/ml after 6 hrs by DiBAC staining
How it was run: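 Spores were grown to mycelia in RPMI 1640 plus 0.15% Junlon, shaken 18 h at 37°C. Mycelia were pelleted and exposed 6 h at 37°C with shaking to colistin (two levels), amphotericin B 2 μg/ml, or drug-free medium. They were washed in MOPS pH 7, stained with DiBAC 2 μg/ml for 1 h in the dark at ambient temperature, and imaged by fluorescence microscopy with an FITC filter.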

Rhizopus arrhizus [2] = assay: Antimicrobial activity against Rhizopus oryzae infected in BALB/c mouse pulmonary mucormycosis model assessed as effect on fungus-induced mortality rate at 80 mg/kg/day, ip after 10 days
How it was run: (§1)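 Female BALB/c mice (18–22 g) were immunosuppressed with cyclophosphamide 75 mg/kg i.p. and cortisone acetate 300 mg/kg s.c., then infected intranasally with ~3,500 R. oryzae spores. Colistimethate 40 mg/kg i.p. was given every 12 h for 5 days, starting 3 h post-infection; controls got saline. Groups of 10, run three times. Mortality was followed twice daily for 10 days; lung fungal burden by qPCR of rRNA gene, duplicate.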

Rhizopus arrhizus [3] = assay: Antimicrobial activity against Rhizopus oryzae infected in BALB/c mouse pulmonary mucormycosis model assessed as increase in survival rate at 5 mg/kg/day, itn after 10 days
How it was run: (§2)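 Female BALB/c mice were immunosuppressed with cyclophosphamide and cortisone acetate and infected intranasally with ~3,500 R. oryzae spores. As prophylaxis, intranasal colistimethate 2.5 mg/kg was given every 12 h for 5 days, starting 1 day before infection; on infection day it was given 3 h after spores. Groups of 10, run three times. Survival was followed over 10 days; lung burden by rRNA-gene qPCR.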

Rhizopus arrhizus [4] = assay: Antifungal activity against Rhizopus oryzae infected in BALB/c mouse pulmonary mucormycosis model assessed as decrease in fungal burden at 80 mg/kg/day, ip by RT-qPCR analysis; how it was run: as §1
Rhizopus arrhizus [5] = assay: Antifungal activity against Rhizopus oryzae infected in BALB/c mouse pulmonary mucormycosis model assessed as decrease in fungal burden at 5 mg/kg/day, itn by RT-qPCR analysis; how it was run: as §2

Molecule	Activity (Rhizopus arrhizus [1])	Activity (Rhizopus arrhizus [2])	survival (Rhizopus arrhizus [3])	inhibition (Rhizopus arrhizus [4])	inhibition (Rhizopus arrhizus [5])
C[C@@H]1[C@H](O)[C@@H](C)/C=C/C=C/C=C/C=C/C=C/C=C/C=C/[C@H](O[C@@H]2O[C@H](C)[C@@H](O)[C@H](N)[C@@H]2O)C[C@@H]2O[C@](O)(C[C@@H](O)C[C@@H](O)[C@H](O)CC[C@@H](O)C[C@@H](O)CC(=O)O[C@H]1C)C[C@H](O)[C@H]2C(=O)O	Active				
COLISTIMETHATE		inactive	61%	inactive	Active
